Experimental data reported in article PMC2834294 (Chemistry & biology, 2010).

Legend:
[1] = target: T1, TRPML3 coexpressed with dynamin (Homo sapiens, UniProt Q8TDD5); experiment: Calcium imaging, HEK293 cells coexpressing wild type dynamin with TRPML3; format: cell-based; conditions: compared to control experiments
T1 sequence (Q8TDD5 1-553): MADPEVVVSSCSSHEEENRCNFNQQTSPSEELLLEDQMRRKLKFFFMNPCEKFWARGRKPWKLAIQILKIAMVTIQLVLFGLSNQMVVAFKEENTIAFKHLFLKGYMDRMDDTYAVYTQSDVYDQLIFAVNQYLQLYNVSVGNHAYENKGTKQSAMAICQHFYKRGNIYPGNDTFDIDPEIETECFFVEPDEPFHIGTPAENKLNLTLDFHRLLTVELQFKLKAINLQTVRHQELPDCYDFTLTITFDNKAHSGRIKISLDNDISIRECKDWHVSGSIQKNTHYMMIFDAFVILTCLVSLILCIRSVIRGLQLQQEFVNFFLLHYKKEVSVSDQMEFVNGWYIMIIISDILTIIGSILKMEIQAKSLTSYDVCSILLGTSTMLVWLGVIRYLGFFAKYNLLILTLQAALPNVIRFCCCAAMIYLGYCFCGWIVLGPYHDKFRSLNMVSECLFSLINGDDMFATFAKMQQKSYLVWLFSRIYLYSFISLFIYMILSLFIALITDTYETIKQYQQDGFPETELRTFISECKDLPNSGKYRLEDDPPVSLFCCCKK
Outline: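 HEK293 cells were transiently cotransfected (Genejammer) with wild-type dynamin and TRPML3 and imaged 24 h later. Cells on glass coverslips were loaded with 4 µM fura-2-AM in bath solution (mM: 138 NaCl, 6 KCl, 2 MgCl2, 2 CaCl2, 10 HEPES, 5.5 D-glucose; pH 7.4). Responses to activators were compared with control transfections.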

[2] = target: T2, TRPML2 (Homo sapiens, UniProt Q8IZK6); experiment: Fura-2 calcium imaging, HEK293 cells expressing TRPML2; format: cell-based; conditions: 10 µM
T2 sequence (Q8IZK6 1-566): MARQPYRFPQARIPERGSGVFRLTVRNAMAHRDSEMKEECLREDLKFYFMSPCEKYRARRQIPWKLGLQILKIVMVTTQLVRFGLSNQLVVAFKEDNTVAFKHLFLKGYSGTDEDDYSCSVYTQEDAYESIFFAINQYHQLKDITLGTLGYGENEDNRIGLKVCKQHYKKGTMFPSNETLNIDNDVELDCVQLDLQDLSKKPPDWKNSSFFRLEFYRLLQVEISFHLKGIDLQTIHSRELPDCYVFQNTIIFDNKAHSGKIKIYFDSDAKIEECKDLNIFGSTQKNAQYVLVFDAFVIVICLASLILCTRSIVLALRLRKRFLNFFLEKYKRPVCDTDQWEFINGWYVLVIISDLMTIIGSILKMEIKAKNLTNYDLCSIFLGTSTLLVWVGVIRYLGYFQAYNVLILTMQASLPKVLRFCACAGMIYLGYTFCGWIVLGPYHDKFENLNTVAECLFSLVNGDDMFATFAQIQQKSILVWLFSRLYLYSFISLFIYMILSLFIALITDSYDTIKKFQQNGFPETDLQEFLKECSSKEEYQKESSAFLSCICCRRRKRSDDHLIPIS
Outline: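 HEK293 cells were transiently transfected (Genejammer) with the human channel construct or YFP control and measured 24 h later. Cells on glass coverslips were loaded with 4 µM fura-2-AM in bath solution (mM: 138 NaCl, 6 KCl, 2 MgCl2, 2 CaCl2, 10 HEPES, 5.5 D-glucose; pH 7.4). Compounds were applied at 10 µM and the F340/F380 ratio recorded. Values are mean ± SEM, n≥3.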

- response when wild type dynamin coexpressed with TRPML3 in HEK293 cells [1]: reduction in response
- response in HEK293 cells expressing TRPML2 [2]: did not show any activity
SMILES: Cc1cc(C)c(C2=NOC3C4CCC(C4)C23)c(C)c1 (centres unmarked) [SN-2, 5-mesityl-3-oxa-4-azatricyclo[5.2.1.0∼2,6∼]dec-4-ene]
